{"source": "paper PMC7145530", "about": "(Nucleic Acids Research, 2019)", "key": {"ALKBH2": {"tested_on": "ALKBH2", "assay": "Yeast two-hybrid with ALKBH2", "assay_type": "binding, human", "conditions": "strain pJ69-4A; growth on dropout plates and lacZ reporter", "outline": "(§1)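 Full-length ALKBH2 or ALKBH3 fused to Gal4 binding domain (pGBKT7) was co-transformed with Gal4 activation domain (pACT2) fusions of RAD51, RAD51B, RAD51C, RAD51D, XRCC2 or XRCC3, or empty vectors. Transformants were selected on SD -Leu -Trp plates at 30°C for 2–3 days, then spotted on -His (triple) or -His -Ade (quadruple) dropout plates. lacZ was scored qualitatively by X-gal filter assay.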"}, "ALKBH3 [1]": {"target": "T1, ALKBH3 (Homo sapiens, UniProt Q96Q83)", "T1 sequence (Q96Q83 1-286)": "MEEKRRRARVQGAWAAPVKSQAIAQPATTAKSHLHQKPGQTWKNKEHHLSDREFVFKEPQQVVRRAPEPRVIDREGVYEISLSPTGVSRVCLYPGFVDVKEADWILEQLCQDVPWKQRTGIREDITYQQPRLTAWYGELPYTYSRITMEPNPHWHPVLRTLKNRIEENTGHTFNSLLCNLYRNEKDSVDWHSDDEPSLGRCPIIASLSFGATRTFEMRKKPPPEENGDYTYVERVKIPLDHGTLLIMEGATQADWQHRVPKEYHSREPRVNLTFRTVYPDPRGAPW", "assay": "Yeast two-hybrid with ALKBH3", "assay_type": "binding", "conditions": "strain pJ69-4A; growth on dropout plates and lacZ reporter", "outline": "as §1"}, "ALKBH3 [2]": {"target": "T1, ALKBH3", "assay": "Demethylation assay by direct detection of formaldehyde", "assay_type": "biochemical", "conditions": "ferrozine 1 mM or succinate 5 mM; ALKBH3 0.2 μM, RAD51C 4.0 μM"}, "ALKBH3 [3]": {"target": "T1, ALKBH3", "assay": "Isothermal titration calorimetry", "assay_type": "binding", "conditions": "ITC, 25°C; 1 mM peptide into 15 μM ALKBH3"}, "[4]": {"target": "T2, His-tagged RAD51C (HIS-RAD51C) (human, UniProt O43502 1-376)", "T2 sequence (looked up)": "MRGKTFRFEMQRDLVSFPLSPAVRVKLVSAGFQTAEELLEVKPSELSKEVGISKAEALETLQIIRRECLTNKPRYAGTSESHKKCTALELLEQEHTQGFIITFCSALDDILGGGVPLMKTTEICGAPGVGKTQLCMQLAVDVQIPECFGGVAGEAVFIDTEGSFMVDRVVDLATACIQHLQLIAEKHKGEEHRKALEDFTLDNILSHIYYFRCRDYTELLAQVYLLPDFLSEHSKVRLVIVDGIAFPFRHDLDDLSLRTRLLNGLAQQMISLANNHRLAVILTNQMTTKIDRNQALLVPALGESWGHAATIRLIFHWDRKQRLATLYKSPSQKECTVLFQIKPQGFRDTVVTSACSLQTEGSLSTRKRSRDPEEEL", "assay": "pull-down"}, "[5]": {"target": "T3, ALKBH3 protein (recombinant, used for ITC) (human, UniProt Q96Q83 1-286)", "T3 sequence (looked up)": "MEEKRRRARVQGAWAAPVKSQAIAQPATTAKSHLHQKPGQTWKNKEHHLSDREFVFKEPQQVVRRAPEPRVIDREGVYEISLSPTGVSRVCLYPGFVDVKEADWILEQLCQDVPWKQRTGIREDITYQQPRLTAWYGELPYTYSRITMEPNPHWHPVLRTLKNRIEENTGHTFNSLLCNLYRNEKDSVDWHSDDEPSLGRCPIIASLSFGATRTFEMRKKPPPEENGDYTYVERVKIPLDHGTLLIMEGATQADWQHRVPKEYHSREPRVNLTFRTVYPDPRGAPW", "assay": "ITC"}, "RAD51C": {"tested_on": "RAD51C", "assay": "Yeast two-hybrid of ALKBH3 fragments with RAD51C", "assay_type": "binding, human", "conditions": "ALKBH3 fragments (pGBKT7) with pACT2-RAD51C", "outline": "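Yeast co-transformed with Gal4 binding-domain (pGBKT7) and activation-domain constructs were plated on SD −Leu −Trp at 30°C for 2–3 days. HIS and ADE2 reporters were scored by spotting onto −Leu −Trp −His or −Leu −Trp −His −Ade plates. lacZ was checked qualitatively by X-gal filter assay.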"}, "ALKBH3 [6]": {"target": "T1, ALKBH3", "conditions": "ssDNA substrate; cited from earlier work"}, "ALKBH3 [7]": {"target": "T1, ALKBH3", "assay": "Steady-state", "assay_type": "biochemical", "conditions": "3′-tailed DNA 0.6–9.6 μM, ALKBH3 0.2 μM, RAD51C or RAD51CΔ42–52 4 μM, FDH-coupled"}}, "note": "Read-outs that look alike come from different tables or passages of the source."}
{"molecule": "RAD51: human recombinase RAD51", "values": [{"measurement": "yeast two-hybrid interaction with ALKBH2", "setting": "ALKBH2", "value": "could not detect any interaction"}, {"measurement": "yeast two-hybrid interaction with ALKBH3", "setting": "ALKBH3 [1]", "value": "not with RAD51"}]}
{"molecule": "O=S(=O)([O-])c1ccc(-c2nnc(-c3ccccn3)nc2-c2ccc(S(=O)(=O)[O-])cc2)cc1.[Na+].[Na+]", "note": "[ferrozine, reference compound]", "values": [{"measurement": "inhibition of ALKBH3 with RAD51C present", "setting": "ALKBH3 [2]", "value": "presence of RAD51C could not alleviate the inhibitory effect of ferrozine and succinate"}]}
{"molecule": "QTAEELLEV [p33–41]", "values": [{"measurement": "binding to ALKBH3", "setting": "ALKBH3 [3]", "value": "failed to bind ALKBH3 under these conditions"}]}
{"molecule": "O=C(O)CCC(=O)O", "note": "[succinate, reference compound]", "values": [{"measurement": "inhibition of ALKBH3 with RAD51C present", "setting": "ALKBH3 [2]", "value": "presence of RAD51C could not alleviate the inhibitory effect of ferrozine and succinate"}]}
{"molecule": "GST-ALKBH3 fusion protein (natural protein, human, UniProt Q96Q83 1-286, looked up) MEEKRRRARVQGAWAAPVKSQAIAQPATTAKSHLHQKPGQTWKNKEHHLSDREFVFKEPQQVVRRAPEPRVIDREGVYEISLSPTGVSRVCLYPGFVDVKEADWILEQLCQDVPWKQRTGIREDITYQQPRLTAWYGELPYTYSRITMEPNPHWHPVLRTLKNRIEENTGHTFNSLLCNLYRNEKDSVDWHSDDEPSLGRCPIIASLSFGATRTFEMRKKPPPEENGDYTYVERVKIPLDHGTLLIMEGATQADWQHRVPKEYHSREPRVNLTFRTVYPDPRGAPW", "values": [{"measurement": "binding result", "setting": "[4]", "value": "binds"}]}
{"molecule": "KPSELSKEVGI", "note": "[synthetic peptide p42–52 of RAD51C]", "values": [{"measurement": "Kd", "setting": "[5]", "value": 4, "unit": "µM"}, {"measurement": "stoichiometry N", "setting": "[5]", "value": 1}]}
{"molecule": "RAD51C-NTD: NTD consisting of 1–66 amino acid residues (protein, left off: Gal4 activation domain, end not stated, kept) MRGKTFRFEMQRDLVSFPLSPAVRVKLVSAGFQTAEELLEVKPSELSKEVGISKAEALETLQIIRR", "values": [{"measurement": "yeast two-hybrid interaction with ALKBH3", "setting": "ALKBH3 [1]", "value": "robust interaction"}]}
{"molecule": "ΔNTD: remaining amino acid residues (67–376) of RAD51C (protein, left off: Gal4 activation domain, end not stated, kept) ECLTNKPRYAGTSESHKKCTALELLEQEHTQGFIITFCSALDDILGGGVPLMKTTEICGAPGVGKTQLCMQLAVDVQIPECFGGVAGEAVFIDTEGSFMVDRVVDLATACIQHLQLIAEKHKGEEHRKALEDFTLDNILSHIYYFRCRDYTELLAQVYLLPDFLSEHSKVRLVIVDGIAFPFRHDLDDLSLRTRLLNGLAQQMISLANNHRLAVILTNQMTTKIDRNQALLVPALGESWGHAATIRLIFHWDRKQRLATLYKSPSQKECTVLFQIKPQGFRDTVVTSACSLQTEGSLSTRKRSRDPEEEL", "values": [{"measurement": "yeast two-hybrid interaction with ALKBH3", "setting": "ALKBH3 [1]", "value": "completely abrogated the interaction"}]}
{"molecule": "RAD51CΔ33–41 (protein, left off: Gal4 activation domain, end not stated, kept) MRGKTFRFEMQRDLVSFPLSPAVRVKLVSAGFKPSELSKEVGISKAEALETLQIIRRECLTNKPRYAGTSESHKKCTALELLEQEHTQGFIITFCSALDDILGGGVPLMKTTEICGAPGVGKTQLCMQLAVDVQIPECFGGVAGEAVFIDTEGSFMVDRVVDLATACIQHLQLIAEKHKGEEHRKALEDFTLDNILSHIYYFRCRDYTELLAQVYLLPDFLSEHSKVRLVIVDGIAFPFRHDLDDLSLRTRLLNGLAQQMISLANNHRLAVILTNQMTTKIDRNQALLVPALGESWGHAATIRLIFHWDRKQRLATLYKSPSQKECTVLFQIKPQGFRDTVVTSACSLQTEGSLSTRKRSRDPEEEL", "values": [{"measurement": "yeast two-hybrid interaction with ALKBH3", "setting": "ALKBH3 [1]", "value": "partially affected"}]}
{"molecule": "RAD51CΔ1–18 (protein, left off: Gal4 activation domain, end not stated, kept) LSPAVRVKLVSAGFQTAEELLEVKPSELSKEVGISKAEALETLQIIRRECLTNKPRYAGTSESHKKCTALELLEQEHTQGFIITFCSALDDILGGGVPLMKTTEICGAPGVGKTQLCMQLAVDVQIPECFGGVAGEAVFIDTEGSFMVDRVVDLATACIQHLQLIAEKHKGEEHRKALEDFTLDNILSHIYYFRCRDYTELLAQVYLLPDFLSEHSKVRLVIVDGIAFPFRHDLDDLSLRTRLLNGLAQQMISLANNHRLAVILTNQMTTKIDRNQALLVPALGESWGHAATIRLIFHWDRKQRLATLYKSPSQKECTVLFQIKPQGFRDTVVTSACSLQTEGSLSTRKRSRDPEEEL", "values": [{"measurement": "yeast two-hybrid interaction with ALKBH3", "setting": "ALKBH3 [1]", "value": "remained unaffected"}]}
{"molecule": "RAD51CΔ19–32 (protein, left off: Gal4 activation domain, end not stated, kept) MRGKTFRFEMQRDLVSFPQTAEELLEVKPSELSKEVGISKAEALETLQIIRRECLTNKPRYAGTSESHKKCTALELLEQEHTQGFIITFCSALDDILGGGVPLMKTTEICGAPGVGKTQLCMQLAVDVQIPECFGGVAGEAVFIDTEGSFMVDRVVDLATACIQHLQLIAEKHKGEEHRKALEDFTLDNILSHIYYFRCRDYTELLAQVYLLPDFLSEHSKVRLVIVDGIAFPFRHDLDDLSLRTRLLNGLAQQMISLANNHRLAVILTNQMTTKIDRNQALLVPALGESWGHAATIRLIFHWDRKQRLATLYKSPSQKECTVLFQIKPQGFRDTVVTSACSLQTEGSLSTRKRSRDPEEEL", "values": [{"measurement": "yeast two-hybrid interaction with ALKBH3", "setting": "ALKBH3 [1]", "value": "remained unaffected"}]}
{"molecule": "RAD51CΔ53–66 (protein, left off: Gal4 activation domain, end not stated, kept) MRGKTFRFEMQRDLVSFPLSPAVRVKLVSAGFQTAEELLEVKPSELSKEVGIECLTNKPRYAGTSESHKKCTALELLEQEHTQGFIITFCSALDDILGGGVPLMKTTEICGAPGVGKTQLCMQLAVDVQIPECFGGVAGEAVFIDTEGSFMVDRVVDLATACIQHLQLIAEKHKGEEHRKALEDFTLDNILSHIYYFRCRDYTELLAQVYLLPDFLSEHSKVRLVIVDGIAFPFRHDLDDLSLRTRLLNGLAQQMISLANNHRLAVILTNQMTTKIDRNQALLVPALGESWGHAATIRLIFHWDRKQRLATLYKSPSQKECTVLFQIKPQGFRDTVVTSACSLQTEGSLSTRKRSRDPEEEL", "values": [{"measurement": "yeast two-hybrid interaction with ALKBH3", "setting": "ALKBH3 [1]", "value": "remained unaffected"}]}
{"molecule": "ALKBH3 (amino acids 175–286): C-terminal segment of ALKBH3 (protein, left off: Gal4 DNA-binding domain, end not stated, kept) SLLCNLYRNEKDSVDWHSDDEPSLGRCPIIASLSFGATRTFEMRKKPPPEENGDYTYVERVKIPLDHGTLLIMEGATQADWQHRVPKEYHSREPRVNLTFRTVYPDPRGAPW", "values": [{"measurement": "yeast two-hybrid interaction with RAD51C", "setting": "RAD51C", "value": "interacted with RAD51C"}]}
{"molecule": "ALKBH3: human oxidative demethylase ALKBH3, tag-less recombinant (protein, left off: Gal4 DNA-binding domain, end not stated, kept) MEEKRRRARVQGAWAAPVKSQAIAQPATTAKSHLHQKPGQTWKNKEHHLSDREFVFKEPQQVVRRAPEPRVIDREGVYEISLSPTGVSRVCLYPGFVDVKEADWILEQLCQDVPWKQRTGIREDITYQQPRLTAWYGELPYTYSRITMEPNPHWHPVLRTLKNRIEENTGHTFNSLLCNLYRNEKDSVDWHSDDEPSLGRCPIIASLSFGATRTFEMRKKPPPEENGDYTYVERVKIPLDHGTLLIMEGATQADWQHRVPKEYHSREPRVNLTFRTVYPDPRGAPW", "values": [{"measurement": "Km", "setting": "ALKBH3 [6]", "value": 1.9, "unit": "µM"}, {"measurement": "kcat/KM", "setting": "ALKBH3 [6]", "value": 14500, "unit": "M⁻¹ s⁻¹"}, {"measurement": "Km", "setting": "ALKBH3 [7]", "value": 1.4, "unit": "µM"}]}
